# Assay results reported in PubChem BioAssay.
# Active and inactive are the calls of the source.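 The calls were made as follows, unless noted: active = viability loss from added drug above about 55%, and viability with drug at most 40%, in both replicates (limit read from the data, passing the limit was not always enough); inconclusive = both conditions met in only one replicate; inactive = neither replicate meets both conditions.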
# How the values were obtained:
# [1] = reducers of endogenous Her2 protein level, primary screen, SKBR3 breast tumor cells, AlphaScreen, ATP viability (AID 461;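 active = Her2 level under about 52% in both replicate screens, with viability over 70% of control, limit read from the data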;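 as to Her2 level: lower value means less Her2 protein in the cells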;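 as to viability: percent of carrier control wells set as 100% viability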); conditions: 18-24 h, measured here: SKBR3 viability, ATP luminescence, at 10 µM
# [2] = target: Receptor tyrosine-protein kinase erbB-2 (Homo sapiens) (UniProt P04626); assay: as above; conditions: 18-24 h, at 10 µM, stronger effect = lower value
# [3] = SK-BR-3 cell growth inhibitors, pilot screen, 24 h, human (AID 572;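 active = viability at or below 10% of carrier control in both of two separate runs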;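 also: compound exposure lasted between 18 and 24 h rather than exactly 24 h; 100% = carrier-treated control wells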); conditions: SK-BR-3 viability, CellTiter-Glo luminescence, at 10 µM, stronger effect = lower value
# [4] = HUVEC growth inhibition – cell-based, human, primary screen (AID 575;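 active = viability at or below 30% in both replicate assays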;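 also: 100% = median of untreated cell wells with 0.1% DMSO on each plate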); conditions: HUVEC proliferation, CellTiter-Glo luminescence, 72 h; at 10 µM; stronger effect = lower value
# How it was run: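 Timing: 72 h treatment at 37 °C; material: HUVEC primary cells; technique: CellTiter-Glo luminescence measuring cellular ATP; controls: vehicle and MePR control wells; measure: percent of median DMSO-control luminescence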
# [5] = growth inhibitors of H69AR lung tumor, primary screen, human, duplicate replicates (AID 580;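 active = viability at or under a set limit in both replicates, limit being median viability minus 3 SD, cut at about 48% in these data, passing the limit was not always enough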;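 also: 100% = mean luminescence of untreated wells and 0% = no signal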); conditions: H69AR lung tumor cells viability, ATP luminescence, 72 h; at 10 µM; stronger effect = lower value
# [6] = reversal of MRP1-mediated doxorubicin resistance, pilot screen, H69AR cells, doxorubicin co-treatment (AID 601); conditions: CellTiter-Glo, 72 h, at 10 µM; for differential viability (reversal): stronger effect = higher value
# [7] = 384-well plate pilot, post-Golgi transport modulator project, inhibition of yeast transport mutant growth (AID 636; in the data active = inhibition above about 31%); conditions: absorbance 615 nm, about 18 h, stronger effect = higher value
# [8] = growth suppression of yeast trafficking mutant, preliminary HTS, modulators of trafficking downstream of Golgi apparatus project, 1536-format plate, OD 615 nm (AID 637; in the data active = inhibition above about 30%); conditions: yeast transport mutant growth, absorbance 615 nm, 18 h; stronger effect = higher value
# [9] = H69AR cells + 2 uM doxorubicin, measured here: viability with 2 uM doxorubicin, stronger effect = lower value
# [10] = H69AR cells, compound alone cytotoxicity
# Receptor tyrosine-protein kinase erbB-2 (Homo sapiens), sequence (P04626 whole entry, looked up): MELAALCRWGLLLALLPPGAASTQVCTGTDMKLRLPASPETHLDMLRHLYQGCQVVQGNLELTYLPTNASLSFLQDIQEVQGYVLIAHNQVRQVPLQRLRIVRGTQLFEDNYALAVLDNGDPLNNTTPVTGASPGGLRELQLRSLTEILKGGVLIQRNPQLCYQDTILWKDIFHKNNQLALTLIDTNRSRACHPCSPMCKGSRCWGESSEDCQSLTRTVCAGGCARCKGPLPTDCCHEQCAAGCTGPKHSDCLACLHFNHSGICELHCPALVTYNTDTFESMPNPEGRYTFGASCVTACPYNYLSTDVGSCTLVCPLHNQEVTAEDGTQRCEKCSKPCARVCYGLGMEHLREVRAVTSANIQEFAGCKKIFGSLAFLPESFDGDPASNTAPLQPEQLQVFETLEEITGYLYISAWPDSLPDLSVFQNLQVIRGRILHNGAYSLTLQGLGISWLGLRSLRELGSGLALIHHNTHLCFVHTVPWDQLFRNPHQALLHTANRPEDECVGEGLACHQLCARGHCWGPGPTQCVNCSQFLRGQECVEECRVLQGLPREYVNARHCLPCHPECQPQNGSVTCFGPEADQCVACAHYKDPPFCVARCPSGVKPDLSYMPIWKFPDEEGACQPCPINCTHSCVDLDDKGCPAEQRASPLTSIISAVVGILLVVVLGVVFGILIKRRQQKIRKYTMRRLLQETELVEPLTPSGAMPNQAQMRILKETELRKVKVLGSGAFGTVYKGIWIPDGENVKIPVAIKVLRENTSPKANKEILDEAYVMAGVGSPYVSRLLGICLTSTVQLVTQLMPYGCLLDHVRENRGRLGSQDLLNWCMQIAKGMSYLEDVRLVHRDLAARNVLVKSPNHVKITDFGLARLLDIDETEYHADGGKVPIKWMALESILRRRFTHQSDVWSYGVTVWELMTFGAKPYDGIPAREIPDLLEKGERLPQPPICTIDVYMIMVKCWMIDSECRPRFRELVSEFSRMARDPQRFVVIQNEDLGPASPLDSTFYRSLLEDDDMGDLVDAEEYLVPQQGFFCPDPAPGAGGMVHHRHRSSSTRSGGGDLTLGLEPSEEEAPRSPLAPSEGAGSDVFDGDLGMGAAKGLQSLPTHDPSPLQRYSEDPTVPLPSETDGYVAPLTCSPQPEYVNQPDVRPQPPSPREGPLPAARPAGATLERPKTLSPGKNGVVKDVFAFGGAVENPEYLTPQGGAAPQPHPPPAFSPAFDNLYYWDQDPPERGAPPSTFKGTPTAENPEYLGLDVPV
Compound,viability [1] [%],Her2 level [2],viability [3],viability [4],viability [5],differential viability (reversal) ([6]; H69AR cells + 2 uM doxorubicin),"viability [6, 9] [%]","viability [6, 10] [%]",inhibition [7],inhibition [8]
COc1ccc(C2CC(c3ccc(Cl)cc3)Nc3nc(NC(=O)c4ccco4)nn32)cc1 (stereo not given),90.5,78% (inactive),90.5% (inactive),66.3% (inactive),81.2% (inactive),-9.39% (inactive),90.6,81.2,-5.07% (inactive),2.46% (inactive)
Cc1ccc(-c2cc(C(=O)Nc3cc(C)ccc3C)[nH]n2)c(O)c1,102,88% (inactive),102% (inactive),109% (inactive),92.4% (inactive),2.75% (inactive),89.6,92.4,-3.16% (inactive),-1.9% (inactive)
Cc1ccc(-c2csc3ncn(-n4c(C)ccc4C)c(=O)c23)o1,96,114% (inactive),96% (inactive),88.7% (inactive),91.3% (inactive),10.3% (inactive),81,91.3,-5.27% (inactive),-5.57% (inactive)
CCOC(=O)C1CCN(c2c(NCCN3CCN(c4ccccc4)CC3)c(=O)c2=O)CC1,87.5,98.5% (inactive),87.5% (inactive),92.1% (inactive),99.1% (inactive),-5.04% (inactive),104,99.1,0.38% (inactive),-3.33% (inactive)
CCOc1c(C)cc2[nH]c(CCC(=O)O)nc2c1C,123,103% (inactive),123% (inactive),95.4% (inactive),93.2% (inactive),-1.08% (inactive),94.3,93.2,-6.58% (inactive),14.4% (inactive)
COc1ccc(NC(=O)CN2CCN(S(=O)(=O)c3ccc(Cl)cc3)CC2)cc1,92,76% (inactive),92% (inactive),88% (inactive),81.8% (inactive),-11.3% (inactive),93.1,81.8,-6.18% (inactive),-11% (inactive)
Cn1c(=O)n(Cc2ccc(F)cc2)c(=O)c2c1nc1n2CCCN1Cc1ccccc1,88.5,80.5% (inactive),88.5% (inactive),78.4% (inactive),70.1% (inactive),37.5% (inactive),32.6,70.1,0% (inactive),1.33% (inactive)
C=COC(=O)CSc1snc(SCC(=O)OC)c1C#N,85.5,92.5% (inactive),85.5% (inactive),66.2% (inactive),98.9% (inactive),3.02% (inactive),95.9,98.9,-5.89% (inactive),6.98% (inactive)
CCOC(=O)c1c(C)c(C(=O)NCC2CCCO2)c(C)n1C (stereo not given),100,82.5% (inactive),100% (inactive),83.5% (inactive),92.2% (inactive),11.9% (inactive),80.3,92.2,-1.71% (inactive),1.59% (inactive)
Cc1ccc(C(=O)OCC(=O)c2ccc(Cl)s2)s1,93.5,101% (inactive),93.5% (inactive),96% (inactive),97.4% (inactive),6.55% (inactive),90.8,97.4,-0.93% (inactive),-10.3% (inactive)
COc1cccc(N2CCN(CC(=O)NCc3cccs3)CC2)c1,108,100% (inactive),108% (inactive),128% (inactive),99% (inactive),6.28% (inactive),92.8,99,-3.38% (inactive),-2.17% (inactive)
Cn1c(C(=O)N2CCCC(C(=O)NCCCc3ccccc3)C2)cc2sccc21 (stereo not given),98,83.5% (inactive),98% (inactive),80.9% (inactive),82.3% (inactive),-16.3% (inactive),98.7,82.3,-1.28% (inactive),-1.17% (inactive)
Cc1ccc(C)n1NC(=O)c1ccco1,90,90% (inactive),90% (inactive),87.2% (inactive),94.8% (inactive),-9.64% (inactive),104,94.8,-2.76% (inactive),-3.39% (inactive)
CCOC(=O)C1=C(c2ccccc2)N2CCN=C2S1,94.5,100% (inactive),94.5% (inactive),100% (inactive),94.8% (inactive),5.97% (inactive),88.8,94.8,-0.93% (inactive),-9.68% (inactive)
C=CCOc1ccccc1/C=c1\sc2nc(=O)c(C)nn2c1=O,100,84% (inactive),100% (inactive),85.1% (inactive),72.6% (inactive),-10.6% (inactive),83.1,72.6,-8.27% (inactive),0.79% (inactive)
CN(C)C(=O)c1ccc(COc2ccccc2Br)o1,110,84% (inactive),110% (inactive),88.5% (inactive),90.7% (inactive),13% (inactive),77.8,90.7,-9.05% (inactive),0.48% (inactive)
CC(C)COC(=O)NCC12C=CC(O1)C1C(=O)N(c3ccc(Cl)cc3)C(=O)C12 (stereo not given),96,99.5% (inactive),96% (inactive),116% (inactive),89.9% (inactive),-2.55% (inactive),92.5,89.9,-6.16% (inactive),-7.3% (inactive)
COc1cccc(-c2nc(CSCC(=O)N3CCc4ccccc43)c(C)o2)c1,82.5,162% (inactive),82.5% (inactive),82.1% (inactive),87.1% (inactive),-10.1% (inactive),97.1,87.1,2.63% (inactive),-8.67% (inactive)
Cc1ccc2oc(-c3ccccc3C(=O)O)cc(=O)c2c1,88.5,84.5% (inactive),88.5% (inactive),89.3% (inactive),101% (inactive),-2.34% (inactive),103,101,-6.93% (inactive),6.07% (inactive)
O=C(c1ccc(S(=O)(=O)N2CCOCC2)cc1)N(c1ccc(F)cc1)C1C=CS(=O)(=O)C1 (stereo not given),97.5,109% (inactive),97.5% (inactive),75.1% (inactive),97% (inactive),4.64% (inactive),92.4,97,-1.92% (inactive),-9% (inactive)
CCC1CCCN1Cn1cnc2c([nH]c3ccc(OC)cc32)c1=O (stereo not given),104,90% (inactive),104% (inactive),111% (inactive),91.3% (inactive),1.38% (inactive),89.9,91.3,-5.6% (inactive),2.42% (inactive)
Cc1nn(C)c(C)c1S(=O)(=O)N1CCCC(C(=O)N2CCN(c3ccc(Cl)cc3)CC2)C1 (stereo not given),102,70% (inactive),102% (inactive),87.7% (inactive),88.3% (inactive),19.3% (inactive),69,88.3,-2.43% (inactive),3.49% (inactive)
O=C(NC1CCN(Cc2nnnn2CCc2ccccc2)CC1)c1ccccc1F,81.5,96% (inactive),81.5% (inactive),85.4% (inactive),86.5% (inactive),-11.7% (inactive),98.3,86.5,0.13% (inactive),-0.5% (inactive)
C=CCSC1=C(C#N)C(c2ccccc2)CC(=O)N1 (stereo not given),106,93.5% (inactive),106% (inactive),114% (inactive),104% (inactive),6.72% (inactive),97.4,104,-1.87% (inactive),-4.35% (inactive)
CCOC(=O)C(C)Sc1nc2c(cnn2-c2ccc(C)cc2)c(=O)[nH]1 (stereo not given),83,85.5% (inactive),83% (inactive),51.8% (inactive),14.4% (active),-58.2% (inactive),72.6,14.4,-2.53% (inactive),-11.2% (inactive)
CCOC(=O)c1c(C)[nH]c(C=Nc2ccccc2)c1O,94,91.5% (inactive),94% (inactive),106% (inactive),101% (inactive),10.2% (inactive),90.8,101,-4.13% (inactive),11.4% (inactive)
Cn1c(SCc2cccc3ccccc23)nnc1-c1ccco1,76,98.5% (inactive),76% (inactive),126% (inactive),92.4% (inactive),7.87% (inactive),84.5,92.4,-0.93% (inactive),-6.94% (inactive)
COc1ccc(Br)cc1C(=O)Nc1nnn(C)n1,81.5,106% (inactive),81.5% (inactive),106% (inactive),104% (inactive),10.9% (inactive),93.2,104,3.95% (inactive),30.5% (active)
COc1ccc(-c2cc3nc4n(c(=O)c3s2)CCC4)cc1,129,101% (inactive),129% (inactive),103% (inactive),84.1% (inactive),-4.84% (inactive),88.9,84.1,-5% (inactive),3.44% (inactive)
